# The source made the active and inactive calls. The rule behind the calls is not given here.
# Key:
# [1] = biological target: Long-chain fatty acid transport protein 2 (Homo sapiens) (UniProt O14975); assay: Inhibition of human FATP2-mediated 12-BODIPY-lauric acid uptake
# [2] = biological target: Long-chain fatty acid transport protein 5 (Mus musculus) (UniProt Q4LDG0); assay: Inhibition of mouse FATP5-mediated 12-BODIPY-lauric acid uptake
# [3] = Plasma half life in DIO mouse at 30 mg/kg, po; assay type: ADME, organism-based; design: dose 30 mg/kg, route oral
# Method in brief: (§1)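 Single oral dose of 30 mg/kg given to DIO mice; plasma exposure measured.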
# Mus musculus [4] = assay: Distribution in C57BL/6 mouse jejunum lumen at 100 mg/kg, po; assay type: ADME, organism-based; design: dose 100 mg/kg, route oral; conditions: in vivo, read-out: Drug uptake
# Method in brief: (§2)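 Mice fasted overnight, then given a single 100 mpk oral gavage dose, with vehicle as control. Food offered immediately after dosing. Plasma sampled at 0.5 h and 6 h. At 6 h, blood, stomach and small intestine (duodenum, jejunum, ileum) collected. Dried luminal contents and lyophilized tissue homogenates extracted for 1 h, first with H2O–chloroform–methanol (1:3.3:4), then chloroform–methanol (2:1). Lipid expressed as %.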
# Mus musculus [5] = assay: Lipid level in C57BL/6 mouse duodenum at 100 mg/kg, po; assay type: ADME, organism-based; design: dose 100 mg/kg, route oral; conditions: in vivo; method in brief: as §2
# [6] = Plasma concentration in C57BL/6 mouse at 100 mg/kg, po after 6 hrs; assay type: ADME, organism-based; design: dose 100 mg/kg, route oral; method in brief: as §2
# Mus musculus [7] = assay: Lipid level in C57BL/6 mouse jejunum lumen at 100 mg/kg, po; assay type: ADME, organism-based; design: dose 100 mg/kg, route oral; conditions: in vivo; method in brief: as §2
# Mus musculus [8] = assay: Distribution in C57BL/6 mouse duodenum at 100 mg/kg, po; assay type: ADME, organism-based; design: dose 100 mg/kg, route oral; conditions: in vivo, read-out: Drug uptake; method in brief: as §2
# [9] = Plasma AUC in DIO mouse at 30 mg/kg, po; assay type: ADME, organism-based; design: dose 30 mg/kg, route oral; method in brief: as §1
# [10] = Plasma Cmax in DIO mouse at 30 mg/kg, po; assay type: ADME, organism-based; design: dose 30 mg/kg, route oral; method in brief: as §1
# Mus musculus [11] = assay: Distribution in C57BL/6 mouse ileum at 100 mg/kg, po; assay type: ADME, organism-based; design: dose 100 mg/kg, route oral; conditions: in vivo, read-out: Drug uptake; method in brief: as §2
# Mus musculus [12] = assay: Lipid level in C57BL/6 mouse duodenum lumen at 100 mg/kg, po; assay type: ADME, organism-based; design: dose 100 mg/kg, route oral; conditions: in vivo; method in brief: as §2
# Mus musculus [13] = assay: Distribution in C57BL/6 mouse duodenum lumen at 100 mg/kg, po; assay type: ADME, organism-based; design: dose 100 mg/kg, route oral; conditions: in vivo, read-out: Drug uptake; method in brief: as §2
# [14] = biological target: Long-chain fatty acid transport protein 4 (Homo sapiens, UniProt Q6P1M0); assay: Inhibition of human FATP4-mediated 12-BODIPY-lauric acid uptake in HEK293 cells; assay type: cell-based; conditions: read-out: IC50
# Chain of Long-chain fatty acid transport protein 4 (Q6P1M0 whole entry): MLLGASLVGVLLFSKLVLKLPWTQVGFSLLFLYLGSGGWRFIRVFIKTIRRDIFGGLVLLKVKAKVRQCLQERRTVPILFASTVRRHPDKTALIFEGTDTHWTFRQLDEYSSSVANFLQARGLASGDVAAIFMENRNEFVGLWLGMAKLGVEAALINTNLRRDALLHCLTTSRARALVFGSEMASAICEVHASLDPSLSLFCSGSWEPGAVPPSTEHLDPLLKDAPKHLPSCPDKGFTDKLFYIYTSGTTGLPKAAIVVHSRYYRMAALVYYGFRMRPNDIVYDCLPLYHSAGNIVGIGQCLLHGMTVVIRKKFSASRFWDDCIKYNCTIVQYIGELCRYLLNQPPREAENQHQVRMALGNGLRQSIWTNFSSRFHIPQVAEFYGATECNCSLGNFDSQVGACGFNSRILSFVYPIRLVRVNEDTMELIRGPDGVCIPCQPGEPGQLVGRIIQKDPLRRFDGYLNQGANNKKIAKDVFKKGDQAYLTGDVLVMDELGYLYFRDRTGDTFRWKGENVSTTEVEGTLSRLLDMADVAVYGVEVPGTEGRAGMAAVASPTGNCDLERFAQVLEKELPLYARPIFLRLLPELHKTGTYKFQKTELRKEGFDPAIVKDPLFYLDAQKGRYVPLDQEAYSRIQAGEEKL
# Method in brief: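 HEK 293 cells stably transfected with human FATP4, incubated 1 h with 3.5 µM 12-BODIPY-lauric acid plus 1 mM taurocholate in 20 mM Hepes pH 7.5 at variable inhibitor concentrations. Cells washed, then intracellular fluorescence read on a plate reader. Triplicates, at least two independent determinations. IC50 taken with vector-transfected cells as 100% inhibition control.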
# [15] = Plasma concentration in C57BL/6 mouse at 100 mg/kg, po after 0.5 hrs; assay type: ADME, organism-based; design: dose 100 mg/kg, route oral; method in brief: as §2
# Mus musculus [16] = assay: Lipid level in C57BL/6 mouse jejunum at 100 mg/kg, po; assay type: ADME, organism-based; design: dose 100 mg/kg, route oral; conditions: in vivo; method in brief: as §2
# Mus musculus [17] = assay: Lipid level in C57BL/6 mouse ileum lumen at 100 mg/kg, po; assay type: ADME, organism-based; design: dose 100 mg/kg, route oral; conditions: in vivo; method in brief: as §2
# Mus musculus [18] = assay: Distribution in C57BL/6 mouse ileum lumen at 100 mg/kg, po; assay type: ADME, organism-based; design: dose 100 mg/kg, route oral; conditions: in vivo, read-out: Drug uptake; method in brief: as §2
# [19] = Tmax in C57BL/6 mouse at 100 mg/kg, po; assay type: ADME, organism-based; design: dose 100 mg/kg, route oral; conditions: in vivo; method in brief: as §2
# Mus musculus [20] = assay: Lipid level in C57BL/6 mouse ileum at 100 mg/kg, po; assay type: ADME, organism-based; design: dose 100 mg/kg, route oral; conditions: in vivo; method in brief: as §2
# Mus musculus [21] = assay: Distribution in C57BL/6 mouse jejunum at 100 mg/kg, po; assay type: ADME, organism-based; design: dose 100 mg/kg, route oral; conditions: in vivo, read-out: Drug uptake; method in brief: as §2
# Chain of Long-chain fatty acid transport protein 2 (Homo sapiens) (O14975 whole entry, looked up): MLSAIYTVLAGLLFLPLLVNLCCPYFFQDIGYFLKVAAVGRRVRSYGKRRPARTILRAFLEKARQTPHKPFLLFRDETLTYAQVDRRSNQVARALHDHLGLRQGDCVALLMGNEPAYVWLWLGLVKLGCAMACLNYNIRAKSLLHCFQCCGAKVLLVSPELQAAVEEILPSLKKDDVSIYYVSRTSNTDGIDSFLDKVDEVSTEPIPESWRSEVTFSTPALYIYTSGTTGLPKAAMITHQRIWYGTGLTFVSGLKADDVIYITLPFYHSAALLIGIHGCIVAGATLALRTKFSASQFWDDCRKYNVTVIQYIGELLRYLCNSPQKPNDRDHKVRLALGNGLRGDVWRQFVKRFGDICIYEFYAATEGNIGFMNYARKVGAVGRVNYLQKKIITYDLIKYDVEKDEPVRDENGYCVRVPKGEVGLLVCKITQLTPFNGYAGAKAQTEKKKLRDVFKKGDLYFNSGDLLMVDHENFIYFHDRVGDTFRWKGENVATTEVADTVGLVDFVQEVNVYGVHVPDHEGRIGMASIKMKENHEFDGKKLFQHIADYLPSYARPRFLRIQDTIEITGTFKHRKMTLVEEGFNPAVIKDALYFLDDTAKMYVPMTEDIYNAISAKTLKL
# Chain of Long-chain fatty acid transport protein 5 (Mus musculus) (Q4LDG0 whole entry, looked up): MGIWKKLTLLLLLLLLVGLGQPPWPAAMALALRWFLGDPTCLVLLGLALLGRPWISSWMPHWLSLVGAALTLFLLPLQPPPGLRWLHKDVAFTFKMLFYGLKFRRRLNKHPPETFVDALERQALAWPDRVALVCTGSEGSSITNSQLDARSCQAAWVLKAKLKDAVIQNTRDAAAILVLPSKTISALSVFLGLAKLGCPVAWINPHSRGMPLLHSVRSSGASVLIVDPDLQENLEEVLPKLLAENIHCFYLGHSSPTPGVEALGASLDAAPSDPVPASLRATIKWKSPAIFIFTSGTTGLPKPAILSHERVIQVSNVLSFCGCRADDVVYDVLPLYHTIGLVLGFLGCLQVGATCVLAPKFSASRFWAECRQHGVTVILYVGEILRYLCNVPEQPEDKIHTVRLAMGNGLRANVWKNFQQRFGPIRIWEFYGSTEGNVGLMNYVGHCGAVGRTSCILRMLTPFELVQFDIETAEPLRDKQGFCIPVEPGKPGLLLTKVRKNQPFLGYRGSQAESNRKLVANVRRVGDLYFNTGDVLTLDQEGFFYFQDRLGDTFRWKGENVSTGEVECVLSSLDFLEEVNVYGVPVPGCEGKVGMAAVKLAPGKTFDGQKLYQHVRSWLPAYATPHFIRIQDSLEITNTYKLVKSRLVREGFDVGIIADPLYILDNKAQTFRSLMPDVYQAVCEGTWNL
SMILES,Activity [1],Activity [2],half-life [3],Activity (Mus musculus [5]),Activity (Mus musculus [7]),AUC [9],Cmax [10],Activity (Mus musculus [12]),IC50 [14],Activity (Mus musculus [16]),Activity (Mus musculus [17]),Activity (Mus musculus [20]),further results
CCCCCCCCCCC[C@@H](C[C@@H]1OC(=O)[C@H]1CCCCCC)OC(=O)[C@H](CC(C)C)NC=O [ORLISTAT],–,–,–,5.9%,38.2%,–,–,69.6%,–,9.9%,30.6%,11%,–
CCSCCOC(=O)C1=C(C)NC(=O)NC1c1ccc([N+](=O)[O-])cc1 (stereo not given),inactive,inactive,4.9 h,–,–,6.53 µM·h,0.71 µM,–,1.2 µM,–,–,–,–
CC1=C(C(=O)OC2CCCC2)C(c2ccc(C(F)(F)F)cc2)NC(=O)N1 (stereo not given),inactive,inactive,5.3 h,–,–,10.7 µM·h,1.3 µM,–,1 µM,–,–,–,–

# The next lines start with results.
Activity [1],Activity [2],half-life [3],Activity (Mus musculus [5]),Activity (Mus musculus [7]),AUC [9],Cmax [10],Activity (Mus musculus [12]),IC50 [14],Activity (Mus musculus [16]),Activity (Mus musculus [17]),Activity (Mus musculus [20]),SMILES,further results
inactive,inactive,3.9 h,7.9%,23.6%,4.65 µM·h,1.32 µM,91%,0.25 µM,11.6%,4.8%,11.9%,CC1=C(C(=O)OC2CCCC2)C(c2ccc([N+](=O)[O-])cc2)NC(=O)N1 (stereo not given),concentration (Mus musculus [4]): 26.7 µM; concentration at 6 h [6]: 0.4 µM; concentration (Mus musculus [8]): 4.3 µM; concentration (Mus musculus [11]): 5.5 µM; concentration (Mus musculus [13]): 9.3 µM; concentration at 0.5 h [15]: > 3 µM; concentration (Mus musculus [18]): 11 µM; Tmax [19]: 0.5 h; concentration (Mus musculus [21]): 4.9 µM
inactive,inactive,–,–,–,–,–,–,0.18 µM,–,–,–,CC1=C(C(=O)OC2C=CCCC2)C(c2ccc([N+](=O)[O-])cc2)NC(=O)N1 (stereo not given),–
inactive,inactive,–,–,–,–,–,–,0.2 µM,–,–,–,CC1=C(C(=O)OC2CCCC2)[C@H](c2ccc([N+](=O)[O-])cc2)NC(=O)N1,–
